High-throughput results deposited in PubChem BioAssay by several laboratories.
The list is not random: actives were taken first. Their share in the collection is about 0.7%.
STK33 inh: inhibitors of purified STK33 kinase, primary screen, biochemical, ADP-Glo luminescence, homogeneous, cell-free; inhibition, % at 10 µM; hit rate 0.073% among 320,000; Serine/threonine-protein kinase 33 (Homo sapiens), Q9BYT3; MBP phosphorylation;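 active = inhibition at or above 25%, using the most active replicate where run in duplicate; inactive = inhibition below 25%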
GSK3beta inhib: human GSK3beta kinase inhibitors, primary screen, biochemical, cell-free homogeneous, HTS | GST-GSK3beta kinase, ADP-Glo luminescence, 60 min; hits give low values | activity score (negative = inhibition), % at 10 µM | hit rate 0.038% among 300,000 | AID 2097, 2009;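 active = more than half of replicate wells score below -50%, meaning over 50% inhibition versus plate controls; inconclusive = some replicates but at most half score below -50%; inactive = no replicate scores below -50%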;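 note: 0% = median DMSO wells and -100% = median GW8510 positive control wells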
Target sequence (P49841 whole entry, looked up): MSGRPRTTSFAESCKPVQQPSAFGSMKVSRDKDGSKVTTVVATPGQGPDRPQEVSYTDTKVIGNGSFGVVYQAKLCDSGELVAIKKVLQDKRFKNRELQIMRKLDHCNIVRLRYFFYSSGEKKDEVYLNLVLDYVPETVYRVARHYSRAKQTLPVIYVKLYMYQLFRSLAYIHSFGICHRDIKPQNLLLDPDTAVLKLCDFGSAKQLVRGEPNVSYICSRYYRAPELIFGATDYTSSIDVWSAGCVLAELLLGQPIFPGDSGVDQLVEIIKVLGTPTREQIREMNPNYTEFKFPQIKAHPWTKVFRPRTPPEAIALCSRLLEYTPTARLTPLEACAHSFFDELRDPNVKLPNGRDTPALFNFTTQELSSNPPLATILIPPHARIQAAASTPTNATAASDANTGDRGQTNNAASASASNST
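Test system: GST-fused GSK3beta enzyme, cell-free | Quantity: 1.6 ng GST-GSK3beta enzyme per well | Reagent: 25 µM ATP with peptide substrate | Schedule: 60 min enzyme reaction, room temperature | Signal: Luminescent ADP-Glo measurement of ADP formed | Read-out basis: Score relative to plate controls | Control set: DMSO and 20 µM GW8510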
GSK3 alpha inh: blockers of GSK3A enzyme activity – biochemical, luminescence, cell-free homogeneous, HTS, primary screen. hit rate 0.1% among 320,000. inhibition, % at 10 µM. AID 2650, 2010. GSK-3 alpha kinase, ADP-Glo luminescence, 60 min. Glycogen synthase kinase-3 alpha (Homo sapiens), P49840;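 active = more than half of replicates show inhibition above 20%; inconclusive = some but at most half of replicates above 20% inhibition; inactive = no replicate shows inhibition above 20%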;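 note: GST-tagged GSK-3 alpha with peptide substrate and 25 µM ATP; 0% = DMSO neutral wells and 100% = GW8510 positive control wells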
Hep lipid drop: inhibitors of hepatocyte lipid droplet formation, primary screen, imaging, high-throughput imaging, BODIPY stain. inhibition, % at 6.5 µM. hit rate 0.4% among 240,000. AML12 mouse hepatocytes, oleate lipid droplets. AID 1656, 2009;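 active = lipid droplet intensity inhibited by at least 50%, with more than 500 cells counted; inconclusive = wells with under 300 cells, treated as cytotoxic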
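Assay system: AML12 mouse liver cells | Compound: 6.5 µM single-point dosing | Schedule: Overnight exposure | Technique: Fluorescence imaging, 20x objective, two fields per well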
HSV replic up: enhancers of HSV replication in host cells, fold increase, host cell viability | maximum fold increase | hit rate 0.005% among 220,000 | HSV replication augmentation in cells | AID 1956, 2009; in the data active = maximum fold increase above about 1.5; inconclusive = no clear call, values can overlap the other calls; tested in PC3 cells
Rce1 inh: yeast Rce1p protease inhibitors, primary screen, biochemical, fluorescence, cell-free homogeneous; CAAX prenyl protease 2 (Saccharomyces cerevisiae (strain ATCC 204508 / S288c)), Q03530; yeast membranes, quenched prenylated peptide cleavage fluorescence; calls only; hit rate 0.27% among 290,000; AID 2563, 2010;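 active = fall in fluorescence gain of 50% or more versus controls, with final raw signal at or below 3038400; inconclusive = same 50% fall but final raw signal above 3038400; inactive = fall in fluorescence gain under 50%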;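 note: plate controls were neutral control wells for no effect and wells lacking membranes for full effect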
Lipid drop inh: hepatocyte lipid droplet accumulation inhibitors, confirmation, imaging, AML12 mouse hepatocytes, single concentration, high-content; hit rate 65% among 870; inhibition, % at 5.2 µM; BODIPY lipid droplet imaging; droplets induced with 100 µM oleic acid; AID 463183, 2010; shares compounds with Hep lipid drop;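 active = inhibition of lipid droplet metric at least 50%, with more than 300 cells in each of four replicates; inconclusive = wells under 300 cells, flagged as toxic or low count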;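 note: plate controls were DMSO with oleic acid for no effect and 5 µM Triacsin-C for full effect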
AML12 cytotox: AML12 hepatocyte cytotoxicity, counter-screen for hepatic lipid droplet formation project, imaging, DAPI nuclear morphology imaging. AML12 mouse hepatocytes; hits give high values; cells fed 100 µM oleate overnight. shares compounds with Hep lipid drop. hit rate 3% among 870. z-score at 5 µM; in the data active = z-score above about 6.3;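 note: compound exposure lasted overnight at 37 °C before fixation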
AML12 tox conf: AML12 hepatocyte cytotoxicity, confirmation, cytotoxicity control for hepatic lipid droplet formation project, cell-based, single concentration; cytotoxicity, % at 50 µM; AID 463219, 2010; AML12 mouse hepatocyte viability, ATP luminescence; cells loaded with 100 µM oleic acid; 530 tested, under 10 active; shares compounds with Hep lipid drop;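 active = cytotoxicity above 50% in each of four replicates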;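 note: compound exposure lasted overnight at 37 °C before the ATP read; 0% = DMSO-treated cells and 100% = wells with no cells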
Numbers without * were called inactive; i = inactive; ? = inconclusive; / = not tested or not shown.

SMILES | STK33 inh | GSK3beta inhib | GSK3 alpha inh | Hep lipid drop | HSV replic up | Rce1 inh | Lipid drop inh | AML12 cytotox | others
C/C(=N\N=C(/N)c1nonc1N)c1ccc2c(c1)OCO2 | 3 | 0 | 2 | 66* | i | i | 27 | 0.38
CCOc1ccc(CCNC(=O)COC(=O)c2cc(OC)c(OC)c(OC)c2)cc1OCC | -2 | -1 | 0 | 75* | i | i | 109* | -0.53 | AML12 tox conf=11
COc1ccc(CCNC(=O)c2cc3c(F)cccc3s2)cc1OC | -1 | 2 | -1 | 77* | / | i | 74* | -0.2 | AML12 tox conf=3
Cc1ccc(C)c(NC(=O)Cn2cnc3c(oc4ccccc43)c2=O)c1 | -2 | 1 | -1 | -5 | i | i | / | /
CCn1c2ccccc2c2cc([N+](=O)[O-])ccc21 | 0 | 1 | -5 | 2 | i | i | / | /
CCOc1ccc(CCNC(=O)CN2C(=O)NC3(CCCC3)C2=O)cc1OCC | 3 | 1 | 6 | 83* | / | i | 109* | 0.32 | AML12 tox conf=11
COc1ccc(C2(c3ccc(OC)cc3)NC(=O)N(CC(=O)Nc3ccc(OC)c(OC)c3)C2=O)cc1 | -5 | 0 | 1 | 52* | / | i | 74* | -1.3 | AML12 tox conf=18
CS(=O)(=O)Nc1ccc(C(=O)Nc2ccccc2C(=O)NCc2ccco2)cc1 | 5 | 0 | 2 | 57* | / | i | -3 | -0.51
CCCC[n+]1c2ccccc2cc2ccccc21 | 17 | -4 | 2 | -16 | / | i | / | /
CCOc1ccc(CCNC(=O)COC(=O)c2cc([N+](=O)[O-])ccc2N2CCOCC2)cc1OCC | 0 | -3 | 5 | 68* | / | i | 103* | -0.41 | AML12 tox conf=18
Cc1ccc(-n2nc3c(=O)n(C(C)C(=O)NCCC4=CCCCC4)nc(C)c3c2C)cc1 (stereo unspecified) | 0 | 2 | 2 | 58* | / | i | 83* | -1.5 | AML12 tox conf=18
CCc1ccc(OCc2ccc(C(=O)O)o2)cc1 | 1 | 2 | -3 | 59* | / | i | 16 | -0.027
CCOc1ccc(CCNC(=O)Cn2ncn3nc(-c4ccc(OC)cc4)cc3c2=O)cc1OCC | 0 | 2 | 1 | 85* | / | i | 101* | 0.45 | AML12 tox conf=4
CC(C)(C)NC(=O)NC(=O)CSc1n[nH]c(-c2ccccc2Br)n1 | 0 | -3 | -2 | 4 | / | i | / | /
COc1cc(C(=S)N2CCCC2)ccc1OCc1ccccc1 | -2 | / | 6 | -44 | / | / | / | /
CCOc1ccc(-c2c(C(=O)N/N=C/c3ccoc3)nnn2-c2nonc2N)cc1 | 0 | 0 | 7 | 4 | / | i | / | /
CCOC(=O)C1=C(CCl)NC(=O)NC1c1ccc2c(c1)OCO2 (stereo unspecified) | -1 | 0 | -2 | -3 | / | i | / | /
Cc1ccc(N2C(N)=C(C#N)C(c3cc(CN4CCOCC4)cs3)C3=C2CC(C)(C)CC3=O)cc1 (stereo unspecified) | 0 | 0 | -2 | 75* | i | i | 87* | 0.078 | AML12 tox conf=3
CC1CCN(C2=C(NS(=O)(=O)c3ccccc3)C(=O)c3ccccc3C2=O)CC1 | 1 | -3 | 0 | 35 | i | i | / | /
Cc1cc(C=O)c(O)cc1O | -1 | 0 | -3 | 51* | / | i | 27 | -0.29
